According to paper PMC4177010 (Cancer chemotherapy and pharmacology, 2014):

Legend:
[1] = test system: SRC2; assay: ChIP at the CYP24A1 promoter in HL-60 cells, SRC2 antibody; assay type: cell-based, human; details: 20 nM 1,25(OH)2D3, 18 hours
[2] = test system: HTRA; assay: Human apoptosis antibody array, HL-60 cells; assay type: cell-based; details: 1,25(OH)2D3 (20 nM), 18 hours
In short: (§1)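 Lysates in kit lysis buffer went onto a blocked glass-chip array of 44 apoptosis capture antibodies spotted in duplicate, 18 h at 4 °C. Biotinylated detection antibodies and fluorescent streptavidin were each applied 2 h at room temperature. A fluorescence scan gave spot intensities.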

[3] = test system: Caco2 cells; assay: Cell proliferation assay; assay type: cell-based, human; details: 100 nM 1,25(OH)2D3, 5 days
[4] = test system: caspase 7; assay: rt-PCR mRNA levels in HL-60 cells; assay type: cell-based, human; details: 20 nM 1,25(OH)2D3, 18 hours
[5] = test system: Survivin; assay: Human apoptosis antibody array, HL-60 cells; assay type: cell-based; details: 1,25(OH)2D3 (20 nM), 18 hours
In short: as §1

[6] = test system: SKOV3 cells; assay: Cell proliferation assay; assay type: cell-based, human; details: 100 nM 1,25(OH)2D3, 5 days
[7] = test system: CYP3A4; assay: rt-PCR mRNA levels in HL-60 cells; assay type: cell-based, human; details: 18 hours, 1,25(OH)2D3 (20 nM), PS121912 (3 µM) or a combination thereof
[8] = test system: IGF-II; assay: Human apoptosis antibody array, HL-60 cells; assay type: cell-based; details: 1,25(OH)2D3 (20 nM), 18 hours
In short: as §1

[9] = test system: NCoR; assay: ChIP at the CYP24A1 promoter in HL-60 cells, NCoR antibody; assay type: cell-based, human; details: 20 nM 1,25(OH)2D3, 18 hours
[10] = test system: caspase 3; assay: rt-PCR mRNA levels in HL-60 cells; assay type: cell-based, human; details: 20 nM 1,25(OH)2D3, 18 hours
[11] = test system: HL-60 cells; assay: Cell proliferation assay; assay type: cell-based, human; details: HL-60 treated with VDR siRNA; same concentrations as non-transfected cells

## C=C1/C(=C\C=C2/CCC[C@]3(C)[C@@H]([C@H](C)CCCC(C)(C)O)CC[C@@H]23)C[C@@H](O)C[C@@H]1O [1,25(OH)2D3, 1,25-dihydroxyvitamin D3]
[1]
  SRC2 recruitment at the CYP24A1 promoter: recruitment of coactivator SRC2
[2]
  HTRA protein level: upregulated
[3]
  antiproliferative effect: minor antiproliferative effect
[4]
  caspase 7 mRNA levels: no change
[5]
  Survivin protein level: reduced
[6]
  antiproliferative effect: minor antiproliferative effect
[7]
  mRNA levels of CYP3A4: not altered
[8]
  IGF-II protein level: induced
[9]
  interaction between VDR and NCoR at the CYP24A1 promoter: reduced
[10]
  caspase 3 mRNA levels: no change
[11]
  antiproliferation effect in VDR siRNA treated cells: abolished
